Screening data deposited in PubChem by several laboratories.
Biofilm kill mix = mixtures killing C. albicans biofilm. C. albicans biofilm persisters + clotrimazole, fluorescence viability; primary screen in compound mixtures of four per well. inhibition, % at 7.6 µM. 0.02% of 120,000 active;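 active means inhibition above 30.3% in the primary screen of four-compound pools, then above 30% when the compound was retested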;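 further: compounds exposed to preformed 24 h biofilms for 48 h; 0% = untreated biofilm control and 100% = clotrimazole plus chlorhexidine kill blank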
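Incubation: 24 h biofilm formation, then 48 h compound exposure, 37 °C | Material: C. albicans biofilms | Buffer or medium: RPMI/MOPS medium, pH 7.0 | Measured by: 2-h Alamar Blue fluorescence, 535/590 nm excitation/emission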
FXIa inh 1536 = blocks human coagulation factor XIa protease activity. purified FXIa, Boc-Glu-Ala-Arg-AMC fluorogenic substrate. inhibition, % at 5 µM. 0.14% of 220,000 active. AID 798;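 active means inhibition of at least 40%; inactive means inhibition below 40%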;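 further: fluorescence of freed AMC excited at 355 nm; 0% = enzyme without compound and 100% = no enzyme blank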
FXIIa inh 1536 = factor XIIa (human) inhibition; P00748; purified FXIIa, Boc-QGR-AMC fluorogenic substrate, 2 h; inhibition, % at 5 µM; 0.3% of 220,000 active; in the data active means inhibition above about 40%;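 further: 0% = enzyme with no compound and 100% = blank without enzyme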
Lipid droplet = modulators of hepatic lipid droplet formation; AML12 mouse hepatocytes, oleate lipid droplets, BODIPY imaging; 0.4% of 240,000 active; inhibition, % at 6.5 µM; AID 1656;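 active means lipid droplet intensity inhibited by at least 50%, with more than 500 cells counted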
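Test system: AML12 mouse liver cells; schedule: overnight exposure; technique: high-content imaging of BODIPY-stained droplets and DAPI nuclei; read-out: % inhibition of corrected integrated BODIPY droplet signal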
hK5 inh = inhibitors of human kallikrein 5. Q9Y337. recombinant hK5, fluorogenic AMC substrate cleavage. inhibition, % at 5 µM. 0.59% of 210,000 active. AID 873;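 active means inhibition of 40% or more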;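 further: 0% = enzyme controls without compound and 100% = no-enzyme blanks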
Thrombin inh = thrombin (human) inhibition | P00734 | alpha-thrombin, Boc-VPR-AMC fluorogenic substrate cleavage | inhibition, % at 5 µM | 0.26% of 220,000 active | AID 1046;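 active means inhibition at or above 40%; inactive means inhibition below 40%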;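 further: 0% = enzyme with no compound and 100% = wells without enzyme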
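System – human alpha-thrombin · Medium – pH 7.5 Tris (50 mM) with NaCl 150 mM, Tween 20 0.05% · Compound – single-point dosing at 5 µM, 0.2% DMSO · Incubation – enzyme reaction carried out at room temperature · Technique – fluorescence of released AMC, ex 355 nm, em 460 nm · Read-out basis – % inhibition of thrombin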
* marks the source's active call; other numbers are inactive results; . = no result shown. This is a sample that favours compounds with a hit; in the whole collection about 1.1% have one here.

SMILES	Biofilm kill mix	FXIa inh 1536	FXIIa inh 1536	Lipid droplet	hK5 inh	Thrombin inh
COc1cc(S(=O)(=O)N2CCN=C2c2ccccc2)ccc1F	.	-8	12	-12	-3	3
CCOC(=O)n1c(=O)n(Cc2ccccc2)c2ccccc21	.	4	13	11	-4	1
COc1ccccc1NS(=O)(=O)c1cc(NC(=O)C(C)C)ccc1N1CCCCC1	10	-3	3	-20	-4	-6
COC(=O)CN1C(=O)C(O)(CC(=O)c2ccc(Cl)cc2)c2ccccc21 (stereo not drawn)	.	7	9	12	8	41*
COc1cccc(C2CC(c3ccc(F)cc3)Nc3nc(N)nn32)c1 (stereo not drawn)	.	14	12	30	53*	19
CCCCCCCc1c(O)nc(SCCN(C)C)[nH]c1=O	11	69*	33	1	21	7
Cc1cc(NC(=O)CSc2nc3ccccc3c(=O)n2Cc2ccc(F)cc2)no1	.	6	0	.	-1	0
CCOC(=O)c1cc(-c2ccccc2)sc1NC(=O)CN1C(=O)NC(CC)(c2ccccc2)C1=O (stereo not drawn)	.	16	18	0	40*	14
C=C(C)[C@@H]1CCC2(C(=O)O)CC[C@]3(C)[C@H](CC[C@@H]4[C@@]5(C)CCC(=O)C(C)(C)[C@@H]5CC[C@]43C)[C@@H]12 (stereo partly drawn)	19	-4	5	8	-9	0
C=CCNC(=S)N/N=C/c1ccc(C)c([N+](=O)[O-])c1	7	41*	106*	-20	62*	24
COc1ccccc1NC(=O)CSc1nnnn1C	.	33	59*	.	7	-1
COc1cccc(C(=O)NNC(=O)Cc2ccc(Cl)cc2)c1	6	3	12	-4	-14	1
O=c1c2ccccc2nc2n1CCCCC2	.	3	17	.	-22	3
CCOc1ccccc1-n1nnnc1SCC(=O)OC	-2	-5	11	-10	1	-12
COc1ccc(-c2[nH]nc3c2C(c2ccsc2)C(C#N)=C(N)O3)cc1 (stereo not drawn)	.	-3	-1	.	81*	4
CNS(=O)(=O)c1cc(C(=O)O)ccc1OC	11	9	41*	1	18	18
CC(=O)Oc1ccc2nc(/C=C/c3ccccc3)oc(=O)c2c1	.	.	.	-29	.	.
Cc1ccc(CNC(=O)CS(=O)Cc2nc(-c3ccccc3F)oc2C)cc1 (stereo not drawn)	.	.	.	-13	.	.
COC(=O)c1cc(CSc2nnc(NC3CCCCC3)s2)oc1C	.	6	22	-2	42*	17
Cc1onc(-c2c(Cl)cccc2Cl)c1C(=O)N1C(C)CCCC1C (stereo not drawn)	.	.	.	-15	.	.
CC(=O)c1ccc(OC(=O)CCc2ccccc2)cc1	.	.	.	-8	.	.
C/C(=N\n1cnnc1)c1ccc(C#N)cc1	7	5	6	20	-1	-4
CCC(=O)c1ccc(OCC(=O)OCC(=O)NCC2CCCO2)cc1 (stereo not drawn)	.	.	.	-1	.	.
O=C(Nc1nc(-c2ccccc2)cs1)c1ccc(S(=O)(=O)N2CCc3ccccc32)cc1	17	59*	15	4	-9	-2
COc1cc(Cl)c(C)cc1NC(=O)CSC	.	12	43*	-3	3	-2
SMILES	Biofilm kill mix	FXIa inh 1536	FXIIa inh 1536	Lipid droplet	hK5 inh	Thrombin inh
O=C1CC(N2CCN(Cc3ccccc3)CC2)C(=O)N1CCc1ccccc1 (stereo not drawn)	.	-6	15	.	-5	4
CC(C)(CNC(=O)Cc1ccc(Br)cc1)N1CCOCC1	.	.	.	7	.	.
CC1=C(C(=O)Nc2cccc(C(=O)N3CCN(c4cccc(C(F)(F)F)c4)CC3)c2)SCCO1	.	.	.	-1	.	.
COc1n[nH]c(C(=O)Nc2cc(Cl)ccc2Cl)c1[N+](=O)[O-]	24	0	5	-1	2	1
CC(OC(=O)c1cccc(-n2cnnn2)c1)C(=O)N(C)c1ccccc1 (stereo not drawn)	.	.	.	2	.	.
CSc1nc(SCC(=O)NCC2CCCO2)c2c3c(sc2n1)CN(C)CC3 (stereo not drawn)	16	1	9	31	0	1
Cc1cc(C)c2c3c(sc2n1)C(c1cccc(F)c1)C(C#N)=C(N)O3 (stereo not drawn)	.	4	10	9	14	60*
